Test results: ChEMBL document CHEMBL4177755, “Combating Drug-Resistant Fungi with Novel Imperfectly Amphipathic Palindromic Peptides” (J Med Chem, 2018)

Experiments:
Escherichia coli [1] = assay: Bactericidal activity against Escherichia coli ATCC 25922; type: functional; conditions: read-out: MBC99.9
Method in brief: (§1)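 Wells from the 24 h, 37 °C MHB microdilution plates (bacteria at a final (0.5−1) × 10^5 CFU/mL; peptide diluted in 0.2% BSA) were plated on agar and incubated overnight. MBC is the lowest concentration killing >99.9% of cells. Each test was reproduced at least 3 times.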

Candida albicans [2] = assay: Antifungal activity against Candida albicans SP3876 after 48 hrs by broth microdilution method; type: functional; conditions: SP3876, 48 h
Method in brief: (§2)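 Modified CLSI M27-A2 broth microdilution. Yeast at (0.5−1) × 10^3 CFU/mL in MOPS-buffered RPMI 1640 was mixed 1:1 with peptide serially diluted in 0.2% BSA and incubated 48 h at 28 °C. Absorbance was read at 492 nm; MIC is the lowest concentration inhibiting 95% of growth. Triplicate, three biological replicates.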

Candida albicans [3] = assay: Antifungal activity against Candida albicans cgmcc 2.2086 after 48 hrs by broth microdilution method; type: functional; conditions: cgmcc 2.2086, 48 h; method in brief: as §2
Salmonella typhimurium = assay: Antibacterial activity against Salmonella typhimurium ATCC 14028 after 24 hrs; type: functional, Salmonella enterica subsp. enterica serovar Typhimurium; conditions: Salmonella enterica, ATCC 14028, 24 h
Method in brief: (§3)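 Broth microdilution. Mid-log bacteria in MHB at a final (0.5−1) × 10^5 CFU/mL were mixed with equal volumes of peptide serially diluted in 0.2% BSA. Plates were incubated 24 h at 37 °C and read at A492. MIC is the lowest concentration inhibiting 95% of growth. Each test was repeated at least 3 times.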

Candida albicans [4] = assay: Antifungal activity against Candida albicans SP3903 after 48 hrs by broth microdilution method; type: functional; conditions: SP3903, 48 h; method in brief: as §2
Candida albicans [5] = assay: Antifungal activity against Candida albicans cgmcc 2.2086 in presence of FeCl3 by broth dilution method; type: functional
Candida albicans [6] = assay: Fungicidal activity against Candida albicans cgmcc 2.2086 after 96 hrs; type: functional; conditions: cgmcc 2.2086, 96 h, read-out: MFC99.9
Method in brief: (§4)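 After the 48 h, 28 °C broth microdilution in MOPS-buffered RPMI 1640 (inoculum (0.5−1) × 10^3 CFU/mL), 50 μL from each well was plated on YM agar for a further 48 h at 28 °C. MFC is the lowest concentration killing at least 99.9% of cells. Triplicate, three biological replicates.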

Candida albicans [7] = assay: Antifungal activity against Candida albicans cgmcc 2.2086 in presence of KCl by broth dilution method; type: functional
Staphylococcus aureus [8] = assay: Antibacterial activity against Staphylococcus aureus ATCC 25923 after 24 hrs; type: functional; conditions: ATCC 25923, 24 h
Method in brief: (§5)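 Modified NCCLS broth microdilution. Mid-log bacteria at (0.5−1) × 10^5 CFU/mL in MHB were mixed 1:1 with peptide serially diluted in 0.2% BSA and incubated 24 h at 37 °C. Absorbance was read at 492 nm; MIC is the lowest concentration inhibiting 95% of growth. At least 3 repeats.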

[9] = Antibacterial activity against Salmonella pullorum ATCC 7913 after 24 hrs; type: functional, Salmonella enterica subsp. enterica serovar Pullorum; conditions: Salmonella enterica, ATCC 7913, 24 h; method in brief: as §3
Pichia kudriavzevii = assay: Fungicidal activity against Candida krusei cgmcc 2.1857 after 96 hrs; type: functional; conditions: cgmcc 2.1857, 96 h, read-out: MFC99.9
Method in brief: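 Wells from the 48 h, 28 °C RPMI 1640/MOPS microdilution plates were plated on YM agar and incubated a further 48 h at 28 °C. MFC is the lowest concentration killing at least 99.9% of cells. Run in triplicate with three biological replicates.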

[10] = Cytotoxicity against mouse RAW264.7 cells assessed as cell viability at 2 to 64 uM after 24 hrs by MTT assay relative to control; type: cell-based; conditions: read-out: Activity
Method in brief: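 MTT viability assay. RAW264.7 or HEK293T cells at (1.0−2.0) × 10^5 per well were exposed to a peptide concentration series for 24 h at 37 °C in 5% CO2. MTT was then added at 0.5 mg/mL final for 4 h; formazan was dissolved in DMSO and read at 570 nm. Results average three independent trials.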

Candida albicans [11] = assay: Antifungal activity against fluconazole-resistant Candida albicans 56214 after 48 hrs by broth microdilution method; type: functional; conditions: Candida albicans, 56214, 48 h; method in brief: as §2
Candida albicans [12] = assay: Antifungal activity against Candida albicans SP3902 after 48 hrs by broth microdilution method; type: functional; conditions: SP3902, 48 h; method in brief: as §2
Erythrocyte = assay: Hemolytic activity in human RBC after 1 hr; type: ADME, cell-based
Method in brief: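 Fresh human erythrocytes, diluted 10-fold in PBS pH 7.4, were mixed with equal volumes of peptide and held 1 h at 37 °C. After centrifugation at 1000g, supernatant hemoglobin was read at 576 nm. PBS set 0% and 0.1% Triton X-100 set 100% lysis. MHC is the concentration causing 10% hemolysis. At least three experiments were run, each in technical triplicate.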

Candida albicans [13] = assay: Antifungal activity against Candida albicans SP3931 after 48 hrs by broth microdilution method; type: functional; conditions: SP3931, 48 h; method in brief: as §2
Escherichia coli [14] = assay: Antibacterial activity against Escherichia coli ATCC 25922 after 18 hrs in presence of MgCl2 by broth dilution method; type: functional; conditions: ATCC 25922, 18 h
Escherichia coli [15] = assay: Antibacterial activity against Escherichia coli ATCC 25922 after 18 hrs in presence of NH4Cl by broth dilution method; type: functional; conditions: ATCC 25922, 18 h
Staphylococcus aureus [16] = assay: Antibacterial activity against methicillin-resistant Staphylococcus aureus ATCC 4330 after 24 hrs; type: functional; conditions: ATCC 4330, 24 h; method in brief: as §5
Staphylococcus aureus [17] = assay: Bactericidal activity against methicillin-resistant Staphylococcus aureus ATCC 4330; type: functional; conditions: read-out: MBC99.9
Method in brief: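 Bacteria at (0.5−1) × 10^5 CFU/mL in MHB were exposed to serially diluted peptide (0.2% BSA) for 24 h at 37 °C, then 50 μL aliquots were plated on agar overnight. MBC is the lowest concentration killing >99.9% of cells. At least 3 repeats.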

Escherichia coli [18] = assay: Antibacterial activity against Escherichia coli ATCC 25922 after 18 hrs in presence of NaCl by broth dilution method; type: functional; conditions: ATCC 25922, 18 h
[19] = test system: Staphylococcus epidermidis; assay: Antibacterial activity against Staphylococcus epidermidis ATCC 12228 after 24 hrs; type: functional; conditions: ATCC 12228, 24 h; method in brief: as §3
Candida albicans [20] = assay: Antifungal activity against fluconazole-resistant Candida albicans 17546 after 48 hrs by broth microdilution method; type: functional; conditions: Candida albicans, 17546, 48 h; method in brief: as §2
Escherichia coli [21] = assay: Bactericidal activity against Escherichia coli 1005; type: functional; conditions: read-out: MBC99.9; method in brief: as §1
Candida albicans [22] = assay: Antifungal activity against Candida albicans cgmcc 2.2086 in presence of MgCl2 by broth dilution method; type: functional
Candida albicans [23] = assay: Antifungal activity against Candida albicans 58288 after 48 hrs by broth microdilution method; type: functional; conditions: Candida albicans, 58288, 48 h; method in brief: as §2
Staphylococcus aureus [24] = assay: Bactericidal activity against Staphylococcus aureus ATCC 25923; type: functional; conditions: read-out: MBC99.9; method in brief: as §1
[25] = test system: Staphylococcus epidermidis; assay: Bactericidal activity against Staphylococcus epidermidis ATCC 12228; type: functional; conditions: read-out: MBC99.9; method in brief: as §1
Candida albicans [26] = assay: Fungicidal activity against Candida albicans 58288 after 96 hrs; type: functional; conditions: Candida albicans, 58288, 96 h; read-out: MFC99.9; method in brief: as §4

Substance | MBC (Escherichia coli [1]) | MIC95 (Candida albicans [2]) | MIC95 (Candida albicans [3]) | MIC95 (Salmonella typhimurium) | MIC95 (Candida albicans [4]) | MIC (Candida albicans [5]) | MFC (Candida albicans [6]) | MIC (Candida albicans [7]) | MIC95 (Staphylococcus aureus [8]) | MIC95 [9] | MFC (Pichia kudriavzevii) | MIC95 (Candida albicans [11]) | MIC95 (Candida albicans [12]) | HC10 (Erythrocyte) | MIC95 (Candida albicans [13]) | MIC (Escherichia coli [14]) | MIC (Escherichia coli [15]) | MIC95 (Staphylococcus aureus [16]) | MBC (Staphylococcus aureus [17]) | MIC (Escherichia coli [18]) | other results
H-RFRFFFRFR-NH2 | 8 µM | 8 µM | 8 µM | 4 µM | 4 µM | 8 µM | 16 µM | 32 µM | 4 µM | 2 µM | 4 µM | 8 µM | 4 µM | > 128 µM | 8 µM | 2 µM | 4 µM | 4 µM | 4 µM | 4 µM | viability at 24 h, up to 64 µM [10]: 70 to 80%; MIC95 [19]: 4 µM; MIC95 (Candida albicans [20]): 4 µM; MBC (Escherichia coli [21]): 8 µM; MIC (Candida albicans [22]): 16 µM; MIC95 (Candida albicans [23]): 8 µM; MBC (Staphylococcus aureus [24]): 8 µM; MBC [25]: 8 µM; MFC (Candida albicans [26]): 16 µM
H-RIIRRIRRIIR-NH2 | 32 µM | 8 µM | 16 µM | 16 µM | 4 µM | 16 µM | 64 µM | 64 µM | 32 µM | 16 µM | 8 µM | 8 µM | 16 µM | > 128 µM | 16 µM | 16 µM | 16 µM | 16 µM | 16 µM | 16 µM | viability at 24 h, up to 64 µM [10]: 70 to 80%; MIC95 [19]: 16 µM; MIC95 (Candida albicans [20]): 16 µM; MBC (Escherichia coli [21]): 8 µM; MIC (Candida albicans [22]): 32 µM; MIC95 (Candida albicans [23]): 8 µM; MBC (Staphylococcus aureus [24]): 64 µM; MBC [25]: 32 µM; MFC (Candida albicans [26]): 16 µM
H-RWWRRWRRWWR-NH2 | 16 µM | 2 µM | 4 µM | 8 µM | 2 µM | 4 µM | 8 µM | 8 µM | 8 µM | 4 µM | 4 µM | 4 µM | 4 µM | > 128 µM | 8 µM | 8 µM | 16 µM | 4 µM | 8 µM | 16 µM | MIC95 [19]: 4 µM; MIC95 (Candida albicans [20]): 4 µM; MBC (Escherichia coli [21]): 8 µM; MIC (Candida albicans [22]): 8 µM; MIC95 (Candida albicans [23]): 2 µM; MBC (Staphylococcus aureus [24]): 16 µM; MBC [25]: 8 µM; MFC (Candida albicans [26]): 8 µM
H-WWRRWRRWW-NH2 | 32 µM | 4 µM | 8 µM | 8 µM | 4 µM | 8 µM | 16 µM | 16 µM | 4 µM | 8 µM | 4 µM | 4 µM | 8 µM | > 128 µM | 16 µM | 4 µM | 8 µM | 4 µM | 4 µM | 8 µM | MIC95 [19]: 4 µM; MIC95 (Candida albicans [20]): 2 µM; MBC (Escherichia coli [21]): 8 µM; MIC (Candida albicans [22]): 8 µM; MIC95 (Candida albicans [23]): 8 µM; MBC (Staphylococcus aureus [24]): 8 µM; MBC [25]: 8 µM; MFC (Candida albicans [26]): 8 µM
